# Measurements of several laboratories.
# Each line is one published result; the experiments were not run side by side.
# Target: Serine/threonine-protein kinase PLK3 (PLK3, Homo sapiens, UniProt Q9H4B4)
SMILES,read-out,mode,technique,concentration,measurement,value
C[C@H]1CC[C@H](n2c3cnccc3c3cnc(Nc4ccc5c(n4)CCN(C(=O)CO)C5)nc32)CC1,cell-free assay,,,1 µM,remaining signal,100%
COc1ccc2oc(-c3ccc4nc(N)oc4c3)c/c(=N\c3ccccc3NC(=O)CCN)c2c1,binding,,,1 µM,remaining binding,101%
C1=C/COCc2cc(ccc2OCCN2CCCC2)Nc2nccc(n2)-c2cccc(c2)COC/1,binding,,,0.1 µM,remaining binding,99%
CCCCC(=O)Nc1ccc(-c2ccc3ncn(CCC)c(=O)c3c2)cn1,binding,,competition with immobilised ligand,0.5 µM,remaining binding,98%
COc1ccc2[nH]c3c4[nH]c5ccc(OC)cc5c4c4c(c3c2c1)C(=O)NC4=O,binding,,,1 µM,remaining binding,88%
C#Cc1cc(-c2cc(Nc3nc(N[C@@H](C)c4ccc(F)cn4)ncc3Cl)n[nH]2)ccc1C=O,enzyme activity,inhibitor,,0.2 µM,inhibition,12.9%
C=CC(=O)N1CCC([C@@H]2CCNc3c(C(N)=O)c(-c4ccc(Oc5ccccc5)cc4)nn32)CC1,enzyme activity,inhibitor,,1 µM,inhibition,2%
C#Cc1cnc(Nc2ccnc(CO)c2)nc1Nc1ccccc1S(C)(=O)=NC#N (stereo not shown),cell-free assay,,,1 µM,remaining signal,34%
CC#CC(=O)N1CCC[C@H]1c1nc(-c2ccc(C(=O)Nc3ccccn3)cc2)c2c(N)nccn12,enzyme activity,inhibitor,,1 µM,inhibition,0%
N#Cc1ccc(NC(=O)Nc2ccccc2)cc1,cell-free assay,,competition with immobilised ligand,25 µM,remaining binding,88%
